Experimental data published in publication PMC3818380 (Archives of biochemistry and biophysics, 2013).

Target: interphotoreceptor retinoid-binding protein (IRBP) (Bos taurus, UniProt P12661)
Assay: Surface plasmon resonance
Design: species or system bovine
Details: for Stoichiometry (No. of sites): SPR, 25°C, n=3, ligand:IRBP binding stoichiometry; for kon: pH 7.4, read-out: ka, association rate constant; for koff: pH 7.4, read-out: kd, dissociation rate constant
Procedure, shortened: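 IRBP purified by chromatography from dark-adapted bovine retinas and amine-coupled at 10 µg/mL in 10 mM sodium acetate pH 4.5 to 10–12 kRU, with an unmodified reference channel. Running buffer 10 mM PBS pH 7.4, 0.01% Tween-20, 3% DMSO; for fatty acids, HEPES pH 7.4, 0.01% Tween-20, 3% ethanol. Seven two-fold FastStep injections, typically 0.01–15 µM, in triplicate at 25°C. Data double-referenced and globally fitted.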

Chain of interphotoreceptor retinoid-binding protein (IRBP) (P12661 23-1286): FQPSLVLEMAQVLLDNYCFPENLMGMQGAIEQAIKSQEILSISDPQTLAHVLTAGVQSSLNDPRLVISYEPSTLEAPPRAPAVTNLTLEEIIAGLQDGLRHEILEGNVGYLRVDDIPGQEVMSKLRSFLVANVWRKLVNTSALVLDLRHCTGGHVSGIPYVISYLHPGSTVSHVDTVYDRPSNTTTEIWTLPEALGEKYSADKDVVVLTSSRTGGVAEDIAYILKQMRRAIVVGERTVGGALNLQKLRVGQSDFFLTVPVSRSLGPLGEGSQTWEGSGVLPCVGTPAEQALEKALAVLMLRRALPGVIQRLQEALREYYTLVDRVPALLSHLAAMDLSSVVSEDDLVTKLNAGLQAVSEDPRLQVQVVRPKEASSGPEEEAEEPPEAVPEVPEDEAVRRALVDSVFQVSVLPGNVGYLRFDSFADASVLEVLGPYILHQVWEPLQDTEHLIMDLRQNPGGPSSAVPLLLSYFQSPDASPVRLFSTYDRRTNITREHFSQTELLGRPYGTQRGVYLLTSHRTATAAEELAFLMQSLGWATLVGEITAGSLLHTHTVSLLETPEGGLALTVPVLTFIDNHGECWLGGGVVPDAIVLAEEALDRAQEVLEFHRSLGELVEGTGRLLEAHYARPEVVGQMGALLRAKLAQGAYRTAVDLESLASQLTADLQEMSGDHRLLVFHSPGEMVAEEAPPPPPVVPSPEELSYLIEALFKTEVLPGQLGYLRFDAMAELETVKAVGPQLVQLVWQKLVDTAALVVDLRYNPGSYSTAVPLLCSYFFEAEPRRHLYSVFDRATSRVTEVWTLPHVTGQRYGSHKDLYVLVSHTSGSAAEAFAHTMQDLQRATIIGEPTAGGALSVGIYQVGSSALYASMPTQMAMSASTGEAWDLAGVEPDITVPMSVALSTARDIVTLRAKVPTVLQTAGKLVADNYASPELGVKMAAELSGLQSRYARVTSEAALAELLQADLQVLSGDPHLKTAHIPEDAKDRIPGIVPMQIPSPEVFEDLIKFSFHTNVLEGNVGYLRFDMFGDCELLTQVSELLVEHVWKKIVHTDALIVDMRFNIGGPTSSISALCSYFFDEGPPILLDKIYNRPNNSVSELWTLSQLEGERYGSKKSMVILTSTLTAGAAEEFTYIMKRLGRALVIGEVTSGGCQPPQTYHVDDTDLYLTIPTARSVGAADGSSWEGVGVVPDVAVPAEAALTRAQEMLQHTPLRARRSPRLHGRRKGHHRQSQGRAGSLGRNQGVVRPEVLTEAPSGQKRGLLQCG

## CC1=C(/C=C/C(C)=C/C=C/C(C)=C/C=O)C(C)(C)CCC1 [11-cis-retinal]
  Stoichiometry (No. of sites): 3.1

## CCCCCCCCCCCCCCCCCCCC(=O)O [Arachidic acid]
  Kd: 10.2 ± 0.7 µM
  Stoichiometry (No. of sites): 3.7
  kon: 280000 ± 1e+09 M⁻¹ s⁻¹
  koff: 2.8 ± 0.1 s⁻¹

## CCCCC/C=C\C/C=C\C/C=C\C/C=C\CCCC(=O)O [Arachidonic acid]
  Kd: 10 ± 0.1 µM
  Stoichiometry (No. of sites): 3.8
  kon: 24000 ± 3e+07 M⁻¹ s⁻¹
  koff: 0.24 ± 0.3 s⁻¹

## CC1=C(/C=C/C(C)=C/C=C/C(C)=C/C=C/C=C(C)/C=C/C=C(C)/C=C/C2=C(C)C(=O)[C@@H](O)CC2(C)C)C(C)(C)C[C@H](O)C1=O [Astaxanthin]
  Kd: 1.64 ± 0.06 µM
  Stoichiometry (No. of sites): 3.4
  kon: 26800 ± 9e+07 M⁻¹ s⁻¹
  koff: 0.04 ± 0.5 s⁻¹

## CC/C=C\C/C=C\C/C=C\C/C=C\C/C=C\C/C=C\CCC(=O)O [Docosahexaenoic acid (DHA), Docosahexaenoic acid]
  Kd: 10 ± 0.1 µM
  Stoichiometry (No. of sites): 3.4
  kon: 20000 ± 2e+07 M⁻¹ s⁻¹
  koff: 0.2 ± 0.2 s⁻¹

## CC/C=C\C/C=C\C/C=C\C/C=C\C/C=C\CCCC(=O)O [Eicosapentaenoic acid (EPA), Eicosapentaenoic acid]
  Kd: 9.4 ± 0.7 µM
  Stoichiometry (No. of sites): 3.4
  kon: 30000 ± 2e+07 M⁻¹ s⁻¹
  koff: 0.28 ± 0.4 s⁻¹

## CCCCC/C=C\C/C=C\CCCCCCCC(=O)O [Linoleic acid]
  Kd: 11 ± 0.2 µM
  Stoichiometry (No. of sites): 3.7
  kon: 23000 ± 4e+07 M⁻¹ s⁻¹
  koff: 0.26 ± 0.4 s⁻¹

## CC1=C[C@H](O)CC(C)(C)[C@H]1/C=C/C(C)=C/C=C/C(C)=C/C=C/C=C(C)/C=C/C=C(C)/C=C/C1=C(C)C[C@@H](O)CC1(C)C [Lutein]
  Kd: 1.06 ± 0.2 µM
  Stoichiometry (No. of sites): 3.4
  kon: 49000 ± 9e+07 M⁻¹ s⁻¹
  koff: 0.05 ± 0.4 s⁻¹

## CCCCCCCC/C=C\CCCCCCCC(=O)O [Oleic acid]
  Kd: 7.3 ± 0.7 µM
  Stoichiometry (No. of sites): 3.6
  kon: 150000 ± 2e+09 M⁻¹ s⁻¹
  koff: 1.1 ± 0.3 s⁻¹

## CCCCCCCCCCCCCCCC(=O)O [Palmitic acid]
  Kd: 11.1 ± 0.7 µM
  Stoichiometry (No. of sites): 3.7
  kon: 360000 ± 2e+09 M⁻¹ s⁻¹
  koff: 0.4 ± 0.1 s⁻¹

## CCCCCCCCCCCCCCCCCC(=O)O [Stearic acid]
  Kd: 7.03 ± 0.1 µM
  Stoichiometry (No. of sites): 3.7
  kon: 32000 ± 4e+07 M⁻¹ s⁻¹
  koff: 0.23 ± 0.6 s⁻¹

## CC1=C(/C=C/C(C)=C/C=C/C(C)=C/C=C/C=C(C)/C=C/C=C(C)/C=C/C2=C(C)C[C@@H](O)CC2(C)C)C(C)(C)C[C@H](O)C1 [Zeaxanthin]
  Kd: 1.64 ± 0.5 µM
  Stoichiometry (No. of sites): 3.3
  kon: 33000 ± 1e+07 M⁻¹ s⁻¹
  koff: 0.05 ± 0.5 s⁻¹

## CC1=C(/C=C/C(C)=C/C=C/C(C)=C/C(=O)O)C(C)(C)CCC1 [all -trans -retinoic acid]
  Kd: 3.5 ± 0.1 µM
  Stoichiometry (No. of sites): 3.4
  kon: 40000 ± 1e+07 M⁻¹ s⁻¹
  koff: 0.14 ± 0.2 s⁻¹

## CC1=C(/C=C/C(C)=C/C=C/C(C)=C/C=O)C(C)(C)CCC1 [all-trans-retinal]
  Stoichiometry (No. of sites): 3.2

## CC1=C(/C=C/C(C)=C/C=C/C(C)=C/CO)C(C)(C)CCC1 [all-trans-retinol]
  Stoichiometry (No. of sites): 3.5

## CC1=C(/C=C/C(C)=C/C=C/C(C)=C/C=C/C=C(C)/C=C/C=C(C)/C=C/C2=C(C)CCCC2(C)C)C(C)(C)CCC1 [β-carotene]
  Kd: 0.92 ± 0.1 µM
  Stoichiometry (No. of sites): 3.1
  kon: 122000 ± 2e+09 M⁻¹ s⁻¹
  koff: 0.11 ± 0.8 s⁻¹

## meso-zeaxanthin
  Stoichiometry (No. of sites): 3.2
